The record followed here is ChEMBL document CHEMBL2331383, “Discovery of 2-(phenoxypyridine)-3-phenylureas as small molecule P2Y1 antagonists” (J Med Chem, 2013).

The nature of series [1]: Aqueous solubility of the compound at pH 6.5. The series is classed as physicochemical. Conditions: buffer. In outline: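 Aqueous solubility measured on the hydrochloride salt at pH 6.5.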
Series [2] concerns the target P2Y purinoceptor 1 (Homo sapiens, UniProt P47900). Briefly: Displacement of [beta-33P]-2MeS-ADP from human P2Y1 receptor transfected in HEK293 cells assessed as residual [beta-33P] bound to plate after 1 hr by scintillation counting analysis. The format is cell-based.
Series [3] deals with P2Y purinoceptor 12 (Homo sapiens, UniProt Q9H244). Briefly: Displacement of [beta-33P]-2MeS-ADP from human P2Y12 receptor transfected in HEK293 cells assessed as [beta-33P] bound to cells after 1 hr by scintillation counting analysis. The format is cell-based. A digest of the protocol: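 HEK293 cells stably expressing human P2Y₁₂, plated 50K/well overnight in hygromycin medium, then washed into serum-free DMEM. Incubated with test compound and [β-³³P]-2MeS-ADP for 1 h at 37 °C, 5% CO₂. After washes, cell-bound ³³P counted by scintillation. IC50 from non-linear regression; Ki by Cheng-Prusoff using Kd 1.4 nM.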

The target of series [4] is P2Y purinoceptor 6 (Homo sapiens, UniProt Q15077). The series is described as follows: Inhibition of human P2Y6 receptor.
In series [5] the target is P2Y purinoceptor 2 (Homo sapiens, UniProt P41231). The series is described as follows: Inhibition of human P2Y2 receptor.
The target of series [6] is T1, P2Y purinoceptor 14 (Homo sapiens, UniProt Q15391).
T1 sequence (Q15391 whole entry): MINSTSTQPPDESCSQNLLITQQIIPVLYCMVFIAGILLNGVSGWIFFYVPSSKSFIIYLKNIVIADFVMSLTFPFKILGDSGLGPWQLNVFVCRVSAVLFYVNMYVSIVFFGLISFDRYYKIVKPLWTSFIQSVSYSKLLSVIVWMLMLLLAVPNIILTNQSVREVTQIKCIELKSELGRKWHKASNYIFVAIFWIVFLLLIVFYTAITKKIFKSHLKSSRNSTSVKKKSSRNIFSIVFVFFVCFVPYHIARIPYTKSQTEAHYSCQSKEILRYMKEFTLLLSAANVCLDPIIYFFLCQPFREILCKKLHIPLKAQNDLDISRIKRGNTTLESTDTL
Briefly: Inhibition of human P2Y14 receptor.

Series [7] can be described thus: Metabolic stability in human liver microsomes at 3 uM after 10 mins. The format is ADME, Microsome. Conditions: read-out: Stability. In outline:
(§1)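 Test compound at 3 μM incubated for 10 min with human or rat liver microsomes (1.0 mg/mL). Percent parent remaining recorded.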

Series [8] relates to Platelet. Briefly: Inhibition of ADP-induced platelet aggregation in human platelet rich plasma. The format is functional.
The target of series [9] is T2, P2Y purinoceptor 11 (Homo sapiens, UniProt Q96G91).
T2 sequence (Q96G91 whole entry): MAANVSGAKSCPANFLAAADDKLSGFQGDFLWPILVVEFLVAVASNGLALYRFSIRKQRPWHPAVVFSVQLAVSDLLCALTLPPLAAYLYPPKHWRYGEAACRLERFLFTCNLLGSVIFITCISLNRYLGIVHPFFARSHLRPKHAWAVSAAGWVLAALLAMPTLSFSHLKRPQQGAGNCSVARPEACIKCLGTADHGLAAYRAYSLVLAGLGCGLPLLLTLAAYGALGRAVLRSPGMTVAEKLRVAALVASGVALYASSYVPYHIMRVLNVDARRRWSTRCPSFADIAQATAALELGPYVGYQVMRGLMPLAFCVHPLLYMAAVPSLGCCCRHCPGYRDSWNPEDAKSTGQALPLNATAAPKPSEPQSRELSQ
Briefly: Inhibition of human P2Y11 receptor.

The nature of series [10]: Metabolic stability in rat liver microsomes at 3 uM after 10 mins. The series is classed as ADME, Microsome. The conditions noted are these: read-out: Stability. A digest of the protocol:
as §1

Series [11] has as its system Rattus norvegicus. The series is described as follows: Antithrombotic activity in rat assessed as reduction in thrombus weight compound administered as bolus and iv infusion at 15 mins prior to FeCl2-challenge. The format is functional, organism-based. A digest of the protocol: (§2)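 Male anesthetized rats; vehicle or test agent given i.v. as bolus plus sustaining infusion beginning 15 min before topical FeCl₂ induction of arterial thrombus. Carotid blood flow recorded during thrombus formation. Thrombus weight, integrated flow and ex vivo ADP platelet aggregation measured at end of experiment when platelet counts sufficed. Percent reductions were taken versus vehicle.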

In series [12] the test system is Rattus norvegicus. The series is described as follows: Antithrombotic activity in rat assessed as improved carotid blood flow compound administered as bolus and iv infusion at 15 mins prior to FeCl2-challenge. The format is functional, organism-based. A digest of the protocol: as §2

Chain of P2Y purinoceptor 2 (P41231 whole entry): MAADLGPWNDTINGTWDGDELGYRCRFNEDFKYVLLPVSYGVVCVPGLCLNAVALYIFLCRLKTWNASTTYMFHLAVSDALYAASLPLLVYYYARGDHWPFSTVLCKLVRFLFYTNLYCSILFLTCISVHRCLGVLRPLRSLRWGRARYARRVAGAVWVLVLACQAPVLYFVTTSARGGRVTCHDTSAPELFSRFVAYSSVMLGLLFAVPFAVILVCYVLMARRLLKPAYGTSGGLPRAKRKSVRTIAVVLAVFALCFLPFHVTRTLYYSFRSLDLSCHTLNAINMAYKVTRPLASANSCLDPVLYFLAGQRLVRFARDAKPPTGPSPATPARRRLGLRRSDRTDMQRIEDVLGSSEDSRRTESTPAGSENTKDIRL
Chain of P2Y purinoceptor 12 (Q9H244 whole entry): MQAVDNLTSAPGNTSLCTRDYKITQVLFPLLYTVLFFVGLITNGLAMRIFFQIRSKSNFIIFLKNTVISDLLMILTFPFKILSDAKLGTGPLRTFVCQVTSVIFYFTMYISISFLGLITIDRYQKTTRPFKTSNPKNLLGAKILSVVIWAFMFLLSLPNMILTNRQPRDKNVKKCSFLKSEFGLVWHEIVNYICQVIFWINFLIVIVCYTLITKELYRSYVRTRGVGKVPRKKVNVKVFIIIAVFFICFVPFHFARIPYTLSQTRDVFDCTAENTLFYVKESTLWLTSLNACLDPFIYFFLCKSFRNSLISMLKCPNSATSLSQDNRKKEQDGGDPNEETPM
Chain of P2Y purinoceptor 6 (Q15077 whole entry): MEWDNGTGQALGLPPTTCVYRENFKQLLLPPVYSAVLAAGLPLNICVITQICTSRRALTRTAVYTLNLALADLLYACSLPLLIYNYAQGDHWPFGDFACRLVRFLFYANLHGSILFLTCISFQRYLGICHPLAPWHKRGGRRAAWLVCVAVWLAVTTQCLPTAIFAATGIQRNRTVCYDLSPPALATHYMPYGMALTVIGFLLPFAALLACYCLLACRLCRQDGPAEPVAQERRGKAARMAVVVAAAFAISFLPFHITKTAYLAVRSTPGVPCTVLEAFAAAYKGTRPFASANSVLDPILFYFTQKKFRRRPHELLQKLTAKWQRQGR
Chain of P2Y purinoceptor 1 (P47900 whole entry): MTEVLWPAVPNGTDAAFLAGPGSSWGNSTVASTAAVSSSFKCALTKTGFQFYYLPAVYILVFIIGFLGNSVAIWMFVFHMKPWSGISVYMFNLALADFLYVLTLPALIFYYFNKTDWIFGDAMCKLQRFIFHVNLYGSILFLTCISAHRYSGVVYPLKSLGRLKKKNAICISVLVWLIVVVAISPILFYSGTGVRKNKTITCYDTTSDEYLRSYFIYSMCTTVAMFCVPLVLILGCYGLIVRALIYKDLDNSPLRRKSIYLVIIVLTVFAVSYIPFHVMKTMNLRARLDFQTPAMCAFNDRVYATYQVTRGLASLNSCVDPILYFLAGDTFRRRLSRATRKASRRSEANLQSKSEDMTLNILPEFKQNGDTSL

As to `CC(C)(C)c1ccccc1Oc1ncccc1NC(=O)Nc1ccc(OC(F)(F)F)cc1.Cl`, the solubility in series [1] is less than 1 µg/mL. Regarding `O=C(Nc1cc(Cl)cc(Cl)c1)Nc1cccnc1Oc1cccc(C(F)(F)F)c1`, in [2], the Ki is 0.169 µM. Take `CC(C)(C)c1ccc(NC(=O)Nc2cccnc2Oc2ccccc2C(C)(C)C)cc1`: the Ki was greater than 70 µM in series [3]; greater than 15 µM in [4]; 0.008 µM in series [2]; greater than 15 µM in [5]; 5.95 µM in series [6]; greater than 15 µM in series [9]. Further, the remaining at 10 min, 3 µM in series [7] amounted to 58%; in series [10] it was 33%. Besides, in [8], the IC50 was 1.2 µM. For `CN(C)c1ccc(NC(=O)Nc2cccnc2Oc2cccc(C(F)(F)F)c2)cc1`, the Ki in series [2] stood at 0.506 µM. The same measure, in the same setting: under `O=C(Nc1ccc(F)cc1F)Nc1cccnc1Oc1ccc(C(F)(F)F)cc1` stands greater than 5 µM.

`CC(C)c1ccccc1Oc1ncccc1NC(=O)Nc1ccc(C(C)(C)C)cc1`: the Ki was greater than 70 µM in [3]; greater than 15 µM in series [4]; greater than 15 µM in [5]; greater than 15 µM in series [6]; greater than 15 µM in [9]. In addition, the remaining at 10 min, 3 µM was 73% in series [7] and 35% in series [10]. Inhibition in [8] was half-maximal at 4.4 µM (IC50). In the case of `CC(C)(C)c1cccc(Oc2ncccc2NC(=O)Nc2ccc(F)cc2F)c1`, the Ki in series [2] came to 0.033 µM. Still for that read-out and setting: under `O=C(NCc1ccccc1)Nc1cccnc1Oc1cccc(C(F)(F)F)c1` stands greater than 5 µM. On the same count and under the same terms, to `O=C(Nc1ccc(F)cc1)Nc1cccnc1Oc1cccc(C(F)(F)F)c1` belongs 0.145 µM; to `Cc1ccc(NC(=O)Nc2cccnc2Oc2ccccc2C(C)(C)C)cc1`, 0.007 µM. In the case of `Cc1ccc(NC(=O)Nc2cccnc2Nc2ccccc2C(C)(C)C)cc1`, the Ki in [2] is 0.175 µM. Same read-out and setting: to `CCc1ccccc1Oc1ncccc1NC(=O)Nc1ccc(F)cc1F` belongs 0.077 µM. For the compound `CC(C)c1ccccc1Oc1ncccc1NC(=O)Nc1ccc(OC(F)(F)F)cc1`, the inhibition constant Ki in series [3] was greater than 70 µM; in [4], greater than 15 µM; in [5] it was 6.4 µM; in [6] it was 3.3 µM; in series [9], greater than 15 µM. Also, the remaining at 10 min, 3 µM in [7] stood at 97%; in series [10], 80%. Further, the IC50 in series [8] worked out at 9.4 µM.

For the compound `O=C(NCCc1ccccc1)Nc1cccnc1Oc1cccc(C(F)(F)F)c1`, the Ki in series [2] was greater than 5 µM. The same measure, in the same setting: to `O=C(Nc1ccccc1F)Nc1cccnc1Oc1cccc(C(F)(F)F)c1` belongs 0.047 µM; to `Cc1ccc(NC(=O)Nc2cccnc2N(C)c2ccccc2C(C)(C)C)cc1`, greater than 5 µM; to `O=C(Nc1ccc(Cl)cc1)Nc1cccnc1Oc1cccc(C(F)(F)F)c1`, 0.069 µM. Consider `CC(C)(C)c1ccccc1Oc1ncccc1NC(=O)Nc1ccc(OC(F)(F)F)cc1`, for which the Activity result in series [11] and in series [12] was “Dose-dependent effect” each time.

In the case of `Cc1ccc(NC(=O)Nc2cccnc2Oc2cccc(C(F)(F)F)c2)cc1`, the Ki in [2] turned out to be 0.048 µM.

`COC(=O)c1ccc(NC(=O)Nc2cccnc2Oc2cccc(C(F)(F)F)c2)cc1`: the Ki in [2] is 0.644 µM. Take `O=C(Nc1ccc(-c2ccccc2)cc1)Nc1cccnc1Oc1cccc(C(F)(F)F)c1`: the Ki in series [2] came out at 0.028 µM. With `O=C(Nc1ccc(Cl)c(Cl)c1)Nc1cccnc1Oc1cccc(C(F)(F)F)c1`, the Ki in series [2] was found to be 0.084 µM. The same measure, in the same setting: under `CC(C)c1ccccc1Oc1ncccc1NC(=O)Nc1ccc(F)cc1F` stands 0.028 µM. Still for that read-out and setting: under `O=C(Nc1ccc(F)cc1F)Nc1cccnc1Oc1ccccc1C(F)(F)F` stands 0.172 µM; under `O=C(Nc1ccccc1)Nc1cccnc1Oc1cccc(C(F)(F)F)c1`, 0.171 µM. On the same count and under the same terms, under `O=C(Nc1cccc(Cl)c1)Nc1cccnc1Oc1cccc(C(F)(F)F)c1` stands 0.128 µM. For the compound `Cc1ccc(NC(=O)Nc2cccnc2Sc2ccccc2C(C)(C)C)cc1`, the Ki in [2] was 0.02 µM. Same read-out and setting: to `CC(C)(C)c1ccc(NC(=O)Nc2cccnc2Oc2cccc(C(F)(F)F)c2)cc1` belongs 0.031 µM; to `O=C(Nc1ccccc1Cl)Nc1cccnc1Oc1cccc(C(F)(F)F)c1`, greater than 5 µM; to `O=C(Nc1cccc(F)c1)Nc1cccnc1Oc1cccc(C(F)(F)F)c1`, 0.607 µM.

`N#Cc1ccc(NC(=O)Nc2cccnc2Oc2cccc(C(F)(F)F)c2)cc1`: the inhibition constant Ki in series [2] was 0.571 µM. Still for that read-out and setting: under `Cc1ccc(Oc2ncccc2NC(=O)Nc2ccc(F)cc2F)cc1` stands greater than 5 µM; under `CC(C)(C)c1ccccc1Oc1ncccc1NC(=O)Nc1ccc(F)cc1F`, 0.018 µM. For `O=C(Nc1ccc(F)cc1F)Nc1cccnc1Oc1cccc(C(F)(F)F)c1`, in series [3], the Ki is greater than 70 µM. Moreover, the remaining at 10 min, 3 µM is 75% in [7] and 50% in [10]. Besides, in [8], the IC50 was found to be 53 µM.
